ChEMBL document CHEMBL4251664, “Biocompatible Boron-Containing Prodrugs of Belinostat for the Potential Treatment of Solid Tumors” (ACS Med Chem Lett, 2018)
Calls of active or inactive are those of the source. The calls are words filed in the database; no cut-off is given here.

What was measured:
MDA-MB-231 [1] = assay: Prodrug conversion in human MDA-MB-231 cells assessed as belinostat level after 1 day by UHPLC-MS/MS analysis; assay type: ADME, cell-based; conditions: mda-mb-231, 24 h
Procedure, shortened: (§1)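 MDA-MB-231 or HeLa cells were incubated with the pinacol boronate prodrug, and culture medium was sampled daily from day 1 to day 6. The prodrug, boronic acid forms and belinostat were separated, identified and quantified by HPLC coupled to an Orbitrap mass spectrometer. Results are in ng/mL as mean ± SEM of triplicate experiments.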

MCF7 [2] = assay: Antitumor activity against human MCF7 cells implanted in ovariectomized nu/nu mouse assessed as tumor volume at 10 mg/kg, sc administered once daily for 22 days measured post last dose relative to control; assay type: functional
MDA-MB-231 [3] = assay: Prodrug conversion in human MDA-MB-231 cells assessed as (E)-4-((3-(3-(N-phenylsulfamoyl)phenyl)acrylamidooxy)methyl)phenylboronic acid level after 3 days by UHPLC-MS/MS analysis; assay type: ADME, cell-based; conditions: mda-mb-231, 72 h; procedure, shortened: as §1
HeLa [4] = assay: Prodrug conversion in human HeLa cells assessed as belinostat level after 1 day by UHPLC-MS/MS analysis; assay type: ADME, cell-based; conditions: 24 h; procedure, shortened: as §1
MDA-MB-231 [5] = assay: Prodrug conversion in human MDA-MB-231 cells assessed as belinostat level after 6 days by UHPLC-MS/MS analysis; assay type: ADME, cell-based; conditions: mda-mb-231, 144 h; procedure, shortened: as §1
MDA-MB-231 [6] = assay: Prodrug conversion in human MDA-MB-231 cells assessed as (E)-4-((3-(3-(N-phenylsulfamoyl)phenyl)acrylamidooxy)methyl)phenylboronic acid level after 6 days by UHPLC-MS/MS analysis; assay type: ADME, cell-based; conditions: mda-mb-231, 144 h; procedure, shortened: as §1
MDA-MB-231 [7] = assay: Prodrug conversion in human MDA-MB-231 cells assessed as belinostat level after 3 days by UHPLC-MS/MS analysis; assay type: ADME, cell-based; conditions: mda-mb-231, 72 h; procedure, shortened: as §1
NCI-H460 = assay: Antiproliferative activity against human NCI-H460 cells after 72 hrs by resazurin dye based fluorescence assay; assay type: functional, cell-based; conditions: NCI-H460, 72 h
Histone deacetylase = assay: Inhibition of HDAC in human cell lysates using fluoro-substrate peptide/fluoro-deacetylated peptide as substrate incubated for 20 mins measured at 1 to 2 mins interval for 30 to 60 mins by fluorescence assay; assay type: protein assay
MCF7 [8] = assay: Antitumor activity against human MCF7 cells implanted in ovariectomized nu/nu mouse assessed as tumor volume at 10 mg/kg, sc administered once daily for 22 days measured on day 12 during compound dosing (reference value: 869 +/- 173 mm3); assay type: functional
MDA-MB-231 [9] = assay: Prodrug conversion in human MDA-MB-231 cells assessed as belinostat level after 4 days by UHPLC-MS/MS analysis; assay type: ADME, cell-based; conditions: mda-mb-231, 96 h; procedure, shortened: as §1
MDA-MB-231 [10] = assay: Prodrug conversion in human MDA-MB-231 cells assessed as (E)-4-((3-(3-(N-phenylsulfamoyl)phenyl)acrylamidooxy)methyl)phenylboronic acid level after 4 days by UHPLC-MS/MS analysis; assay type: ADME, cell-based; conditions: mda-mb-231, 96 h; procedure, shortened: as §1
MDA-MB-231 [11] = assay: Prodrug conversion in human MDA-MB-231 cells assessed as belinostat level after 5 days by UHPLC-MS/MS analysis; assay type: ADME, cell-based; conditions: mda-mb-231, 120 h; procedure, shortened: as §1
MCF7 [12] = assay: Antitumor activity against human MCF7 cells implanted in ovariectomized nu/nu mouse assessed as tumor volume at 10 mg/kg, sc administered once daily for 22 days measured post last dose (reference value: 869 +/- 173 mm3); assay type: functional
MDA-MB-231 [13] = assay: Prodrug conversion in human MDA-MB-231 cells assessed as (E)-4-((3-(3-(N-phenylsulfamoyl)phenyl)acrylamidooxy)methyl)phenylboronic acid level after 1 day by UHPLC-MS/MS analysis; assay type: ADME, cell-based; conditions: mda-mb-231, 24 h; procedure, shortened: as §1
HeLa [14] = assay: Prodrug conversion in human HeLa cells assessed as belinostat level after 5 days by UHPLC-MS/MS analysis; assay type: ADME, cell-based; conditions: 120 h; procedure, shortened: as §1
Histone deacetylase 8 = target: T1, Histone deacetylase 8 (Homo sapiens, UniProt Q9BY41); assay: Inhibition of human HDAC8 using RHK(Ac)K(Ac)AMC as substrate
T1 sequence (Q9BY41 whole entry): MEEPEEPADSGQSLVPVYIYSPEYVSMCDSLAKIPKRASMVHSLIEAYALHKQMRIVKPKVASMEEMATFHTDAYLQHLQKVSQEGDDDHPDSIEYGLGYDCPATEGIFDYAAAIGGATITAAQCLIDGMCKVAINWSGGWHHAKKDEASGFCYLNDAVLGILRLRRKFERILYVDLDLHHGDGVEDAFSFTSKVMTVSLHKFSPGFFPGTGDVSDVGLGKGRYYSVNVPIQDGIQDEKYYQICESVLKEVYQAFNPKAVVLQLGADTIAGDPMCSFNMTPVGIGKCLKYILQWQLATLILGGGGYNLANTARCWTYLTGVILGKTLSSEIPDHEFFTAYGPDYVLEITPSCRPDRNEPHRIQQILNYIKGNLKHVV

MCF7 [15] = assay: Antitumor activity against human MCF7 cells implanted in ovariectomized nu/nu mouse assessed as tumor weight at 10 mg/kg, sc administered once daily for 22 days measured post last dose (reference value: 743 +/- 142 mg); assay type: functional
MCF7 [16] = assay: Antiproliferative activity against human MCF7 cells after 72 hrs by resazurin dye based fluorescence assay; assay type: functional, cell-based; conditions: MCF7, 72 h
HeLa [17] = assay: Prodrug conversion in human HeLa cells assessed as (E)-4-((3-(3-(N-phenylsulfamoyl)phenyl)acrylamidooxy)methyl)phenylboronic acid level after 3 days by UHPLC-MS/MS analysis; assay type: ADME, cell-based; conditions: 72 h; procedure, shortened: as §1
MDA-MB-231 [18] = assay: Prodrug conversion in human MDA-MB-231 cells assessed as belinostat level after 2 days by UHPLC-MS/MS analysis; assay type: ADME, cell-based; conditions: mda-mb-231, 48 h; procedure, shortened: as §1
HeLa [19] = assay: Prodrug conversion in human HeLa cells assessed as (E)-4-((3-(3-(N-phenylsulfamoyl)phenyl)acrylamidooxy)methyl)phenylboronic acid level after 5 days by UHPLC-MS/MS analysis; assay type: ADME, cell-based; conditions: 120 h; procedure, shortened: as §1
A549 = assay: Antiproliferative activity against human A549 cells after 72 hrs by resazurin dye based fluorescence assay; assay type: functional, cell-based; conditions: A549, 72 h
HeLa [20] = assay: Prodrug conversion in human HeLa cells assessed as (E)-4-((3-(3-(N-phenylsulfamoyl)phenyl)acrylamidooxy)methyl)phenylboronic acid level after 1 day by UHPLC-MS/MS analysis; assay type: ADME, cell-based; conditions: 24 h; procedure, shortened: as §1
MCF7 [21] = assay: Antitumor activity against human MCF7 cells implanted in ovariectomized nu/nu mouse assessed as tumor remission at 10 mg/kg, sc administered once daily for 22 days measured at 1 day interval for 3 weeks during compound dosing; assay type: functional, organism-based
Mus musculus = assay: Toxicity in ovariectomized nu/nu mouse implanted with human MCF7 cells assessed as effect on body weight at 10 mg/kg, sc administered once daily for 22 days; assay type: organism-based; conditions: in vivo, 528 h
Procedure, shortened: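 MCF-7 xenograft in mice, dosed 10 mg/kg/day by subcutaneous injection alongside a vehicle group. Treatment ran 22 days. Body weights were compared with the vehicle group, and tumour volume was measured over the same period. At the end, mice were sacrificed and tumours removed.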

HeLa [22] = assay: Prodrug conversion in human HeLa cells assessed as belinostat level after 3 days by UHPLC-MS/MS analysis; assay type: ADME, cell-based; conditions: 72 h; procedure, shortened: as §1
HeLa [23] = assay: Prodrug conversion in human HeLa cells assessed as belinostat level after 6 days by UHPLC-MS/MS analysis; assay type: ADME, cell-based; conditions: 144 h; procedure, shortened: as §1
HeLa [24] = assay: Prodrug conversion in human HeLa cells assessed as (E)-4-((3-(3-(N-phenylsulfamoyl)phenyl)acrylamidooxy)methyl)phenylboronic acid level after 6 days by UHPLC-MS/MS analysis; assay type: ADME, cell-based; conditions: 144 h; procedure, shortened: as §1
SK-MEL-28 = assay: Antiproliferative activity against human SK-MEL-28 cells after 72 hrs by resazurin dye based fluorescence assay; assay type: functional, cell-based; conditions: SK-MEL-28, 72 h

Compound: CC1(C)OB(c2ccc(CONC(=O)/C=C/c3cccc(S(=O)(=O)Nc4ccccc4)c3)cc2)OC1(C)C
- Drug metabolism (MDA-MB-231 [1]): 30.7 ng/mL
- T/C (MCF7 [2]): 14.6%
- Drug metabolism (MDA-MB-231 [3]): 246.9 ng/mL
- Drug metabolism (HeLa [4]): 8.4 ng/mL
- Drug metabolism (MDA-MB-231 [5]): 27.8 ng/mL
- Drug metabolism (MDA-MB-231 [6]): 130.9 ng/mL
- Drug metabolism (MDA-MB-231 [7]): 20.3 ng/mL
- IC50 (NCI-H460): 430 nM
- EC50 (Histone deacetylase): 0.35 µM
- Activity (MCF7 [8]): 153 mm3
- Drug metabolism (MDA-MB-231 [9]): 19.8 ng/mL
- Drug metabolism (MDA-MB-231 [10]): 171.8 ng/mL
- Drug metabolism (MDA-MB-231 [11]): 28.5 ng/mL
- Activity (MCF7 [12]): 127 mm3
- Drug metabolism (MDA-MB-231 [13]): 331.8 ng/mL
- Drug metabolism (HeLa [14]): 3.7 ng/mL
- EC50 (Histone deacetylase 8): 341 µM
- Activity (MCF7 [15]): 109 mg
- IC50 (MCF7 [16]): 1460 nM
- Drug metabolism (HeLa [17]): 144.9 ng/mL
- Drug metabolism (MDA-MB-231 [18]): 27.7 ng/mL
- Drug metabolism (HeLa [19]): 82.7 ng/mL
- IC50 (A549): 453 nM
- Drug metabolism (HeLa [20]): 282.7 ng/mL
- Activity (MCF7 [21]): Active
- Activity (Mus musculus): Non-Toxic
- Drug metabolism (HeLa [22]): 13.4 ng/mL
- Drug metabolism (HeLa [23]): 3.8 ng/mL
- Drug metabolism (HeLa [24]): 49.6 ng/mL
- IC50 (SK-MEL-28): 678 nM
